# Test results as given in ChEMBL document CHEMBL2321840, “Synthesis and structure-activity relationships of indazole arylsulfonamides as allosteric CC-chemokine receptor 4 (CCR4) antagonists” (J Med Chem, 2013).
# How the values were obtained:
# [1] = Oral bioavailability in Beagle dog at 1 mg/kg; type: ADME, organism-based, Canis lupus familiaris; settings: in vivo
# [2] = Volume of distribution at steady state in Beagle dog at 0.5 mg/kg, iv; type: ADME, organism-based, Canis lupus familiaris; set-up: dose 0.5 mg/kg, route intravenous; settings: beagle, in vivo, read-out: Vdss
# [3] = Dissociation constant, pKa of the compound; type: physicochemical
# [4] = Plasma protein binding in human by equilibrium dialysis technique; type: ADME, cell-free; settings: read-out: PPB (converted)
# How it was run: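 Rapid equilibrium dialysis in CD rat, beagle dog or human plasma, with compound at a nominal 1 μg/mL; n = 3.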
# [5] = Kinetic solubility of the compound by chemiluminescent nitrogen detection assay; type: physicochemical; settings: for solubility kinetic: read-out: Kinetic_solubility
# [6] = Lipophilicity, log D of the compound by chromatographic analysis; type: physicochemical
# How it was run: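 Chromatographic log D measured at pH 7.4.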
# [7] = target: T1, C-C chemokine receptor type 4 (Homo sapiens, UniProt P51679); test: Antagonist activity at CCR4 receptor in human whole blood assessed as F-actin polymerization after 30 mins by FACS-based flow cytometric analysis; settings: for Kb: read-out: pA2 (converted)
# T1 sequence (P51679 whole entry): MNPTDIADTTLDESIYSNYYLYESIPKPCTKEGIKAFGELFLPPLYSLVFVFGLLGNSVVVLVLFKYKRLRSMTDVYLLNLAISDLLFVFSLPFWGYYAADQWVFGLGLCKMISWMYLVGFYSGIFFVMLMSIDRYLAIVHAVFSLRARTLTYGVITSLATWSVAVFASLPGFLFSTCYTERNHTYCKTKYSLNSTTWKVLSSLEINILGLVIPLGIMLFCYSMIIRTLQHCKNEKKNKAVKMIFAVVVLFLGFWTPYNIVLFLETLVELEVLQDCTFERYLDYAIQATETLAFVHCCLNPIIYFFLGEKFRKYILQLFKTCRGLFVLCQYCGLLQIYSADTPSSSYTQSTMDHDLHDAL
# [8] = target: T1, C-C chemokine receptor type 4; test: Antagonist activity at human recombinant CCR4 receptor expressed in CHO cell membranes by [35S]GTPgammaS binding assay; type: functional
# [9] = Volume of distribution at steady state in CD rat at 1 mg/kg, iv and 1 mg/kg, po; type: ADME, organism-based; settings: in vivo, read-out: Vdss
# How it was run: (§1)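 CD rat pharmacokinetics, with compounds given as solutions in DMSO–PEG200–H₂O (5:45:50); one analogue used a 10:40:50 ratio.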
# [10] = Oral bioavailability in CD rat at 1 mg/kg; type: ADME, organism-based; settings: in vivo; how it was run: as §1
# in vivo [11] = settings: beagle, dog, iv, 0.5 mg/kg
# in vivo [12] = settings: beagle, dog, iv, 0.5 mg/kg; remark: listed apart in the source
# in vivo [13] = settings: CD, rat, iv, 1 mg/kg
# in vivo [14] = settings: CD, rat, iv, 1 mg/kg; remark: listed apart in the source
pKa [3],solubility kinetic [5] [µg/mL],chromatographic logD [6],Kb [7] [nM],IC50 [8] [nM],SMILES,further results
6.6,≥ 124,4.1,–,–,COc1cccc2c1c(NS(=O)(=O)c1ccc(Cl)s1)nn2Cc1cccc(CNC(C)=O)c1,bioavailability [1]: 49%; Vd [2]: 3.2 L/kg; fraction unbound [4]: 0.005
–,≥ 161,4.1,1000,39.8,COc1cc(F)cc2c1c(NS(=O)(=O)c1ccc(Cl)s1)nn2Cc1cccc(CNC(C)=O)c1,–
–,≥ 182,3,–,126,COc1cccc2c1c(NS(=O)(=O)c1ccc(Cl)s1)nn2Cc1cccc(CNC(C)=O)n1,–
5.66,≥ 113,2.6,1000,6.31,CC(=O)NCc1cccc(Cn2nc(NS(=O)(=O)c3ccc(Cl)s3)c3c(CO)cccc32)c1,–
5.93,≥ 117,3.3,–,251,CC(=O)NCc1cccc(Cn2nc(NS(=O)(=O)c3ccc(Cl)s3)c3ccccc32)c1,–
7.26,36,4.5,1260,15.8,COc1cccc2c1c(NS(=O)(=O)c1ccc(C)c(F)c1)nn2Cc1cccc(CNC(=O)C(C)(C)O)c1,–
–,≥ 153,4.9,794,39.8,COc1cccc2c1c(NS(=O)(=O)c1ccc(Cl)s1)nn2Cc1cccc(CNC(=O)C2CCCO2)c1 (configuration not stated),–
–,≥ 174,4.1,631,39.8,COc1c(F)ccc2c1c(NS(=O)(=O)c1ccc(Cl)s1)nn2Cc1cccc(CNC(=O)C(C)(C)O)c1,–
–,–,2.9,–,–,O=C([C@H]1CCCCN1)N1CCN(c2nc(NCc3ccc(Cl)cc3Cl)c3cccnc3n2)CC1,–
–,≥ 250,3.9,562,25.1,COc1cccc2c1c(NS(=O)(=O)c1ccc(Cl)s1)nn2Cc1cccc(CNC(=O)[C@H]2COCCN2)c1,–
6.82,157,4.7,–,398,COc1cccc2c1c(NS(=O)(=O)c1cccc(Cl)c1Cl)nn2Cc1cccc(CNC(=O)C(C)(C)O)c1,–
–,124,4.5,–,31.6,COc1cccc2c1c(NS(=O)(=O)c1ccc(Cl)s1)nn2Cc1cccc(CNC(=O)C2CCO2)c1 (configuration not stated),–
–,≥ 180,3.3,141,15.8,COc1cccc2c1c(NS(=O)(=O)c1ccc(Cl)s1)nn2Cc1cccc(CNC(=O)C(C)(C)N)c1,Vd [2]: 5 L/kg; fraction unbound [4]: 0.04; Vd [9]: 0.84 L/kg; bioavailability [10]: 29%; half-life (in vivo [11]): 144 min; clearance (in vivo [12]): 18 mL/min/kg; clearance (in vivo [13]): 15 mL/min/kg; half-life (in vivo [14]): 78 min
–,≥ 193,4.4,501,31.6,COc1cccc2c1c(NS(=O)(=O)c1ccc(Cl)s1)nn2Cc1cccc(CNC(=O)C2CCOCC2)c1,–
–,57,4.8,–,100,CC(=O)NCc1cccc(Cn2nc(NS(=O)(=O)c3ccc(Cl)s3)c3c(C(C)=O)cccc32)c1,–
5.62,≥ 208,2.7,501,20,CC(=O)NCc1cccc(Cn2nc(NS(=O)(=O)c3ccc(Cl)s3)c3c(C(C)O)cccc32)c1 (configuration not stated),Vd [9]: 3.5 L/kg; bioavailability [10]: 35%; clearance (in vivo [13]): 13 mL/min/kg; half-life (in vivo [14]): 222 min
–,≥ 180,4.4,251,6.31,"COc1cccc2c1c(NS(=O)(=O)c1ccc(Cl)s1)nn2Cc1cccc(CNC(=O)C2COCCN2C)c1 (single isomer, unassigned; isomer B)",Vd [2]: 5.7 L/kg; fraction unbound [4]: 0.014; Vd [9]: 1 L/kg; bioavailability [10]: 68%; half-life (in vivo [11]): 156 min; clearance (in vivo [12]): 22 mL/min/kg; clearance (in vivo [13]): 24 mL/min/kg; half-life (in vivo [14]): 78 min

pKa [3],solubility kinetic [5] [µg/mL],chromatographic logD [6],Kb [7] [nM],IC50 [8] [nM],SMILES,further results
5.6,≥ 188,3.7,7940,100,CC(=O)NCc1cccc(Cn2nc(NS(=O)(=O)c3ccc(Cl)s3)c3c(C(F)F)cccc32)c1,–
5.4,≥ 155,2.5,–,316,CC(=O)NCc1cccc(Cn2nc(NS(=O)(=O)c3ccc(Cl)s3)c3c(C#N)cccc32)c1,–
–,≥ 173,4,1000,20,COc1cccc2c1c(NS(=O)(=O)c1ccc(Cl)s1)nn2Cc1cccc(CNC(=O)C2COC2)c1,–
–,–,2.9,–,–,COc1ccc(COc2nc(Br)cnc2NS(=O)(=O)c2ccc(C)cc2)cc1OCCN(C)C,–
6.76,76,5.1,–,398,COc1cccc2c1c(NS(=O)(=O)c1ccc(Cl)c(Cl)c1)nn2Cc1cccc(CNC(=O)C(C)(C)O)c1,–
6.03,≥ 226,3.8,6310,31.6,CC(=O)NCc1cccc(Cn2nc(NS(=O)(=O)c3ccc(Cl)s3)c3c(Cl)cccc32)c1,–
–,≥ 177,4,–,79.4,COc1ccc(F)c2c1c(NS(=O)(=O)c1ccc(Cl)s1)nn2Cc1cccc(CNC(C)=O)c1,–
–,≥ 161,2.5,–,100,COc1cccc2c1c(NS(=O)(=O)c1ccc(Cl)s1)nn2Cc1ccnc(CNC(C)=O)c1,–
7.06,≥ 198,4.5,–,50.1,COc1cccc2c1c(NS(=O)(=O)c1cccc(Cl)c1)nn2Cc1cccc(CNC(=O)C(C)(C)O)c1,–
5.62,≥ 139,3,5010,79.4,CC(=O)NCc1cccc(Cn2nc(NS(=O)(=O)c3ccc(Cl)s3)c3c(F)cccc32)c1,–
–,122,4.3,–,251,COc1cccc2c1c(NS(=O)(=O)c1ccc(Cl)s1)nn2Cc1cccc(CNC2COC2)c1,–
–,≥ 199,4.1,3160,12.6,COc1c(F)ccc2c1c(NS(=O)(=O)c1ccc(Cl)s1)nn2Cc1cccc(CNC(C)=O)c1,–
5.46,≥ 159,2.9,–,100,CC(=O)NCc1cccc(Cn2nc(NS(=O)(=O)c3ccc(Cl)s3)c3c(C(C)(C)O)cccc32)c1,–
6.12,≥ 166,2.9,794,12.6,CC(=O)NCc1cccc(Cn2nc(NS(=O)(=O)c3ccc(Cl)s3)c3c(O)cccc32)c1,Vd [9]: 1.2 L/kg; bioavailability [10]: 12%; clearance (in vivo [13]): 19 mL/min/kg; half-life (in vivo [14]): 72 min
–,–,–,–,–,"COc1cccc2c1c(NS(=O)(=O)c1ccc(Cl)s1)nn2Cc1cccc(CNC(=O)C2COCCN2C)c1 (single isomer, unassigned; isomer A)",pA2 [7]: 6.6; Kinetic_solubility [5]: >= 203 ug ml-1; pIC50 ([8]; cho): 8.2
–,≥ 141,2.6,> 10000,158,COc1cccc2c1c(NS(=O)(=O)c1ccc(Cl)s1)nn2Cc1cc(CNC(C)=O)ccn1,–
